In the library only some 1.2% were active in any assay of this set; here they are far more common.
HKDC1 inh – HKDC1 hexokinase inhibitors, primary screen, biochemical, fluorescence, uHTS. Q2TB90. recombinant HKDC1, G6PDH/diaphorase resazurin coupled fluorescence. inhibition, % at 20 µM. 340,000 tested, 0.16% active. AID 493160, 2011;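 active means inhibition above about 35% when tested at 20 µM, limit read from the data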
Target sequence (Q2TB90 whole entry, looked up): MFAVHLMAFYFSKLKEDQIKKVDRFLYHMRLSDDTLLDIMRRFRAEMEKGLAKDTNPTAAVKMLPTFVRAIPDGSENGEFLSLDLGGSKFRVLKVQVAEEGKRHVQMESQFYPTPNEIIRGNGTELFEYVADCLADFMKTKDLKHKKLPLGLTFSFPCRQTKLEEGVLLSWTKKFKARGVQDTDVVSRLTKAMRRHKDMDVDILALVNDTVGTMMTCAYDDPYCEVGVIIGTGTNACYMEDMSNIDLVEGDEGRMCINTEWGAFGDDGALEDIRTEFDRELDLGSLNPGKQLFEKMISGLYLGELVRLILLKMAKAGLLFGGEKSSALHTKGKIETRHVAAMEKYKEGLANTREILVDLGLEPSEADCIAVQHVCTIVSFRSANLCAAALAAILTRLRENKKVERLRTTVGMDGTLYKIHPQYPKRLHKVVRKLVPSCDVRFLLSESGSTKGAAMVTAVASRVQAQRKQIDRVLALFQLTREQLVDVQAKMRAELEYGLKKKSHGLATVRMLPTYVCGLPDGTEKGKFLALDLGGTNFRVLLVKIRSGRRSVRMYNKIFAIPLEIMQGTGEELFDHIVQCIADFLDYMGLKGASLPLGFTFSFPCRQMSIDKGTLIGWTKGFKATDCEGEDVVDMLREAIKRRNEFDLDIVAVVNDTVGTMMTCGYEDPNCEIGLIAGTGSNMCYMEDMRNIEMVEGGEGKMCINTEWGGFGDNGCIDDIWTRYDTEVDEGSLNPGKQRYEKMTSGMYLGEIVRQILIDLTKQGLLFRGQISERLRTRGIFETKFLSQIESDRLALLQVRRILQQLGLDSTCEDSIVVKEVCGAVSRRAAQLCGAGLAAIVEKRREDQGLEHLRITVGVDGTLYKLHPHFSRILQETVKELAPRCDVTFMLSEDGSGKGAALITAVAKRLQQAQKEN
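Test system: recombinant HKDC1 (HK5) hexokinase enzyme, produced in-house; Amount: enzyme 5 µg/mL final; Buffer or medium: Tris pH 8.0 buffer with MgCl2, Tween-20, BSA, BME; Reagent: glucose and ATP substrates; Doses: 20 µM test compound, 1% DMSO; Incubation: 90 min reaction incubation at room temperature, dark; Detection: resorufin fluorescence at 613 nm.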
Diaphorase inh – diaphorase inhibitors and chemical oxidizers, primary screen, counter-screen for diaphorase-coupled primary assays, biochemical, uHTS, resorufin fluorescence | diaphorase resazurin-to-resorufin fluorescence, NADH, 16 min; bacterial (C. kluyveri) enzyme, not human | inhibition, % at 20 µM | 190,000 tested, 0.69% active | AID 1217, 2008;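 active means primary screen inhibition at 20 µM above a set limit, cut at about 50% in these data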
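Benchmarks: positive control wells lacking NADH, neutral wells with DMSO only. System: bacterial diaphorase enzyme (C. kluyveri). Input: 0.14 U/mL diaphorase, enzyme working solution. Detection: resorufin fluorescence, excitation 544 nm, emission 590 nm. Times: 16-min room-temperature incubation before reading.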
PfG6PD inh – PfG6PD enzyme inhibitors, primary screen, biochemical, fluorescence intensity, uHTS; PfGluPho enzyme, NADPH resazurin-diaphorase fluorescence; 350,000 tested, 0.78% active; glucose-6-phosphate dehydrogenase-6-phosphogluconolactonase (Plasmodium falciparum 3D7); AID 504690, 2011; inhibition, % at 20 µM;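 active means inhibition reaching at least a set limit at 20 µM in the primary screen, cut at about 59% in these data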
G6PDH CS – L. mesenteroides G6PDH inhibitors, counter-screen for G6PDH-coupled screening assays, biochemical, Leuconostoc mesenteroides enzyme; glucose-6-phosphate dehydrogenase [Leuconostoc mesenteroides]; Purified L. mesenteroides G6PDH, diaphorase/resazurin coupled fluorescence, 45 min; inhibition, % at 5 µM; 200,000 tested, 0.12% active; in the data active means inhibition above about 50%
Large screens that a line does not name were inactive.

Cc1cc(Nc2ccc([N+](=O)[O-])cc2)nc2ccccc12	none
Cc1cc(C)c2c(=O)n(CC(=O)NCCCN3CCN(c4ccccc4F)CC3)sc2n1	PfG6PD inh 98.5
CCOC(=O)c1c(C)oc2c1c(C=NCC1CCCO1)c(O)c1ccccc12 (centres undefined)	Diaphorase inh 75, G6PDH CS 50
O=C(NCc1ccco1)c1cnn2c(C(F)(F)F)cc(-c3cccs3)nc12	Diaphorase inh 57.9
Nc1c(C(=O)NC2CC2)c2nc3ccccc3nc2n1-c1ccc2c(c1)OCO2	Diaphorase inh 66
O=C1C2=C(c3ccccc31)[N+](=O)C1CCCCC1N2[O-] (centres undefined)	Diaphorase inh 76
CCC(C)c1ccc(S(=O)(=O)N2CCN(c3ccccn3)CC2)cc1 (centres undefined)	none (no result: Diaphorase inh, G6PDH CS)
COc1ccc(-c2ccc(C(=O)O)o2)c([N+](=O)[O-])c1	Diaphorase inh 69
CCC1=NN2C(=N)/C(=C\c3cccn3-c3ccc(Br)cc3)C(=O)N=C2S1	none
COCCN(C(=O)COC(=O)c1nc(Cl)ccc1Cl)c1c(N)n(Cc2ccccc2)c(=O)[nH]c1=O	none (no result: Diaphorase inh, G6PDH CS)
CN1C(=O)CC(Nc2cccc3cccc(N)c23)C1=O (centres undefined)	Diaphorase inh 67, PfG6PD inh 64
CC(C)OC(=O)CC1C(=O)NCCN1C(=O)COc1ccc(C(C)(C)C)cc1 (centres undefined)	none (no result: Diaphorase inh, G6PDH CS)
CCCCNC(=O)Cn1c(-c2ccc(OC)cc2)noc1=O	none
COc1ccc(-c2noc(CNC(=O)c3ccoc3C)n2)cc1	none (no result: Diaphorase inh, G6PDH CS)
CCc1ccc2c(c1)c(N=NC1=NC(=O)CS1)c(O)n2C	Diaphorase inh 84
O=C(Nc1cccc2ncccc12)c1cc([N+](=O)[O-])ccc1Cl	none (no result: Diaphorase inh, G6PDH CS)
CCOc1ccc(C(C(=O)NCC2CCCO2)N(C(=O)c2snc(C(N)=O)c2N)c2ccc3c(c2)OCCO3)cc1 (centres undefined)	none (no result: Diaphorase inh, G6PDH CS)
O=C(NC(=O)c1c(F)cccc1F)Nc1cccc(Oc2ncc(Cl)cn2)c1	none (no result: Diaphorase inh, G6PDH CS)
CCC1(c2ccc(F)cc2)NC(=O)N(CC(=O)NC2CCCC(C)C2C)C1=O (centres undefined)	none (no result: Diaphorase inh, G6PDH CS)
CCOC(=O)C1(Cc2ccccc2C)CCCN(Cc2cc(OC)c(O)c(OC)c2)C1 (centres undefined)	G6PDH CS 59
CCOC(=O)c1cn(CC)c2cc(Cl)c([N+](=O)[O-])cc2c1=O	none
O=C1C2C3C=CC(C3)C2C(=O)N1CNc1ccc(O)cc1 (centres undefined)	Diaphorase inh 64.2 (no result: HKDC1 inh, PfG6PD inh)
Cc1ccc2cc(C)c3nnc(SCC(=O)N4CCN(C(=O)c5ccco5)CC4)n3c2c1	Diaphorase inh 51
COc1ccc(N2CSC3=C(C#N)C(c4cc(OC)ccc4OC)CC(=O)N3C2)c(OC)c1 (centres undefined)	Diaphorase inh 57.1, PfG6PD inh 113.4, G6PDH CS 50.1
Cc1nc2c3cc(F)ccc3n(Cc3ccccc3F)c2s1	none
CC(=O)NC1=C(N(C)C2CCS(=O)(=O)C2)C(=O)c2ccccc2C1=O (centres undefined)	HKDC1 inh 39, Diaphorase inh 62, PfG6PD inh 97
COc1ccc2cc(C(=O)NCc3ccco3)c(=O)oc2c1	none
COc1cccc2cc(-c3ccnc(=S)[nH]3)oc12	Diaphorase inh 58 (no result: HKDC1 inh, PfG6PD inh)
Cc1cc(-c2nsc(=O)o2)c(S(C)(=O)=O)s1	PfG6PD inh 68
CCn1c2ccccc2c2nnc(SCc3cc(=O)n4ccsc4n3)nc21	Diaphorase inh 77.2 (no result: HKDC1 inh, PfG6PD inh)
COc1ccc2nc(Nc3sc4c(c3C(N)=O)CCCC4)sc2c1	PfG6PD inh 67
O=C(CCn1cccn1)Nc1ccc2c(c1)OCCO2	none (no result: Diaphorase inh, G6PDH CS)
CN(C)c1c([N+](=O)[O-])cc(N2C(=O)C=CC2=O)cc1[N+](=O)[O-]	PfG6PD inh 103 (no result: Diaphorase inh, G6PDH CS)
COc1ccc(NC2CC(=O)N(C(C)C)C2=O)cc1 (centres undefined)	none
CC(=CC(=O)c1ccccc1)c1ccccc1	none (no result: Diaphorase inh, G6PDH CS)
NC(=O)c1cc2ccccc2o/c1=N/NC(=O)c1cccs1	Diaphorase inh 69
Cc1ccc(CSc2nnc(-c3ccc4c(c3)OCO4)o2)cc1	none
O=C(O)c1cc(-c2ccc(O)cc2)on1	Diaphorase inh 75
O=C(CSc1nc(-c2ccc(F)cc2)nc2c1Cc1ccccc1O2)Nc1cccc(C(=O)O)c1	HKDC1 inh 57, Diaphorase inh 61

Screens from PubChem BioAssay.
